According to ChEMBL document CHEMBL1128272, “Stereoselective LSD-like activity in a series of d-lysergic acid amides of (R)- and (S)-2-aminoalkanes” (J Med Chem, 1995):
Active and inactive are the calls of the source. No cut-off for these calls is given here.

Assays:
[1] = target: T1, 5-hydroxytryptamine receptor 1A (Rattus norvegicus, UniProt P19327); experiment: Binding affinity was measured against 5-hydroxytryptamine 1A receptor by displacement of [3H]8-OH-DPAT by lysergic acid amides
T1 sequence (P19327 whole entry): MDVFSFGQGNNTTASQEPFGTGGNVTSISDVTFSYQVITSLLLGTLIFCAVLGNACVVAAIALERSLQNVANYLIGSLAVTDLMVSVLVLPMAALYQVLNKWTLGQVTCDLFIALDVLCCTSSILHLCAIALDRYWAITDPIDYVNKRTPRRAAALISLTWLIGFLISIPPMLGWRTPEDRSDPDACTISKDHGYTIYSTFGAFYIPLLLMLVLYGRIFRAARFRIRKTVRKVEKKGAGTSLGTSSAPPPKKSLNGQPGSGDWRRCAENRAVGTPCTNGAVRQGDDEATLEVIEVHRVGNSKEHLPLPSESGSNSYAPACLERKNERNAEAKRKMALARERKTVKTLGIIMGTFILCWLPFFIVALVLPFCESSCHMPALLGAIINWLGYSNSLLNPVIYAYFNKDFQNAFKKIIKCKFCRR
Procedure, shortened: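 Rat hippocampal membranes from pooled male Sprague-Dawley rats, preincubated at 37 °C, in 50 mM Tris HCl (pH 7.4) with 0.5 mM Na2EDTA, 0.1% ascorbate and 10 μM pargyline. Competition against 0.75 nM [3H]-8-OH-DPAT for 10 min at 37 °C, then GF/C filtration and scintillation counting. Triplicates. Three to four experiments combined, analysed with EBDA/LIGAND.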

[2] = target: T2, 5-hydroxytryptamine receptor 2A (Rattus norvegicus, UniProt P14842); experiment: (§1) Binding affinity was measured against 5-hydroxytryptamine 2A receptor by displacement of [3H]- ketanserin by lysergic acid amides
T2 sequence (P14842 whole entry): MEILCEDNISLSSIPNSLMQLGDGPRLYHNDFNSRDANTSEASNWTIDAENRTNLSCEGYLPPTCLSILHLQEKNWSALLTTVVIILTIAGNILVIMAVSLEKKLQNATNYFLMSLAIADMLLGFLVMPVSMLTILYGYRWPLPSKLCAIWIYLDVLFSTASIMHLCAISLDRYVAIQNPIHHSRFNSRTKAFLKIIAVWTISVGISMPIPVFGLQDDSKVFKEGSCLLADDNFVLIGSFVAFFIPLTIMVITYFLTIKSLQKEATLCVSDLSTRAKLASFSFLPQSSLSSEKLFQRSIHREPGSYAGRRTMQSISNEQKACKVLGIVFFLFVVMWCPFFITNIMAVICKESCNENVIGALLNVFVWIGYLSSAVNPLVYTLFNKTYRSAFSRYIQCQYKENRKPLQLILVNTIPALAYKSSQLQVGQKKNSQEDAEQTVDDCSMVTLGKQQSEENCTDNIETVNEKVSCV
Procedure, shortened: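 Rat frontal cortex membranes from pooled male Sprague-Dawley rats, preincubated at 37 °C, in 50 mM Tris HCl (pH 7.4) with 0.5 mM Na2EDTA, 0.1% ascorbate, 10 μM pargyline and 5.7 mM CaCl2. Displacement of 0.75 nM [3H]ketanserin with 200–400 μg protein for 15 min at 37 °C, then GF/C filtration. Triplicates. Three to four experiments combined.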

Rattus norvegicus [3] = experiment: Compound was tested for its effect on animals. Value reported as number of rats disrupted in trained rats at a dose of 440 (nmol/kg); type: functional
Procedure, shortened: (§2)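 Two-lever drug discrimination in food-restricted rats (~80% free-feeding weight) trained on FR 50 to tell saline from LSD tartrate (186 nmol/kg, 0.08 mg/kg ip, 30 min pre-session). Test drugs were given ip in saline, 1 mL/kg. Test sessions ran under extinction, ending at 50 presses on either lever. Testing required 85% training accuracy. Counts of rats tested and disrupted were recorded, plus the percentage selecting the drug lever.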

Rattus norvegicus [4] = experiment: Compound was tested for its effect on animals. Value reported as number of rats disrupted in trained rats at a dose of 1760 (nmol/kg); type: functional; procedure, shortened: as §2
Rattus norvegicus [5] = experiment: Compound was tested for its effect on animals. Value reported as number of rats disrupted in trained rats at a dose of 186 (nmol/kg); type: functional; procedure, shortened: as §2
Rattus norvegicus [6] = experiment: Effective dose in trained rats was determined at a dose of 220 (nmol/kg); type: functional, organism-based
Rattus norvegicus [7] = experiment: Percentage of animals selecting drug lever in trained rats at a dose 440 (nmol/kg); type: functional; procedure, shortened: as §2
Rattus norvegicus [8] = experiment: Percentage of animals selecting drug lever in trained rats at a dose 1760 (nmol/kg); type: functional; procedure, shortened: as §2
Rattus norvegicus [9] = experiment: Percentage of animals selecting drug lever in trained rats at a dose 220 (nmol/kg); type: functional; procedure, shortened: as §2
[10] = target: T2, 5-hydroxytryptamine receptor 2A; experiment: as §1; remark: listed apart in the source
Procedure, shortened: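 Rat frontal cortex membranes from pooled male Sprague-Dawley rats, preincubated at 37 °C, in 50 mM Tris HCl (pH 7.4) with 0.5 mM Na2EDTA, 0.1% ascorbate, 10 μM pargyline and 5.7 mM CaCl2. Triplicates. Three to four experiments combined.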

Rattus norvegicus [11] = experiment: Compound was tested for its effect on animals. Value reported as number of rats disrupted in trained rats at a dose of 47 (nmol/kg); type: functional; procedure, shortened: as §2
Rattus norvegicus [12] = experiment: Compound was tested for its effect on animals. Value reported as number of rats disrupted in trained rats at a dose of 93 (nmol/kg); type: functional; procedure, shortened: as §2
Rattus norvegicus [13] = experiment: Compound was tested for its effect on animals. Value reported as number of rats disrupted in trained rats at a dose of 23 (nmol/kg); type: functional; procedure, shortened: as §2
Rattus norvegicus [14] = experiment: Effective dose in trained rats was determined at a dose of 12 (nmol/kg); type: functional
Rattus norvegicus [15] = experiment: Compound was tested for its effect on animals. Value reported as number of rats disrupted in trained rats at a dose of 12 (nmol/kg); type: functional; procedure, shortened: as §2
Rattus norvegicus [16] = experiment: Percentage of animals selecting drug lever in trained rats at a dose 23 (nmol/kg); type: functional; procedure, shortened: as §2
Rattus norvegicus [17] = experiment: Percentage of animals selecting drug lever in trained rats at a dose 47 (nmol/kg); type: functional
Procedure, shortened: (§3)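 Drug-naive rats held at about 80% of free-feeding weight were trained on a two-lever FR50 food schedule to tell ip LSD tartrate (186 nmol/kg, 0.08 mg/kg) from saline, given 30 min before sessions. Test drugs were given ip in saline (1 mL/kg). Tests ran under extinction and ended at 50 presses on either lever. Rats had to hold 85% correct on training days. Read-out was % selecting the drug lever per dose.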

Rattus norvegicus [18] = experiment: Percentage of animals selecting drug lever in trained rats at a dose 93 (nmol/kg); type: functional; procedure, shortened: as §3
Rattus norvegicus [19] = experiment: Potency in trained rats was determined with relative to reference compound […] at a dose of 12 (nmol/kg); type: functional
Rattus norvegicus [20] = experiment: Percentage of animals selecting drug lever in 1-Trained rats at a dose 186 (nmol/kg); type: functional; procedure, shortened: as §2
Rattus norvegicus [21] = experiment: Percentage of animals selecting drug lever in trained rats at a dose 12 (nmol/kg); type: functional; procedure, shortened: as §2
Rattus norvegicus [22] = experiment: Compound was tested for its effect on animals. Value reported as number of rats disrupted in trained rats at a dose of 55 (nmol/kg); type: functional; procedure, shortened: as §2
Rattus norvegicus [23] = experiment: Compound was tested for its effect on animals. Value reported as number of rats disrupted in trained rats at a dose of 220 (nmol/kg); type: functional; procedure, shortened: as §2
Rattus norvegicus [24] = experiment: Effective dose in trained rats was determined at a dose of 55 (nmol/kg) Value in parentheses are with 95% confidence intervals; type: functional
Rattus norvegicus [25] = experiment: Compound was tested for its effect on animals. Value reported as number of rats disrupted in trained rats at a dose of 110 (nmol/kg); type: functional; procedure, shortened: as §2
Rattus norvegicus [26] = experiment: Percentage of animals selecting drug lever in trained rats at a dose 55 (nmol/kg); type: functional; procedure, shortened: as §3
Rattus norvegicus [27] = experiment: Potency in trained rats was determined with relative to reference compound […] at a dose of 55 (nmol/kg); type: functional
Rattus norvegicus [28] = experiment: Percentage of animals selecting drug lever in 1-Trained rats at a dose 110 (nmol/kg); type: functional; procedure, shortened: as §2
Rattus norvegicus [29] = experiment: Percentage of animals selecting drug lever in 1-Trained rats at a dose 220 (nmol/kg); type: functional; procedure, shortened: as §2
Rattus norvegicus [30] = experiment: Compound was tested for its effect on animals. Value reported as number of rats disrupted in trained rats at a dose of 500 (nmol/kg); type: functional; procedure, shortened: as §2
Rattus norvegicus [31] = experiment: Compound was tested for its effect on animals. Value reported as number of rats disrupted in trained rats at a dose of 63 (nmol/kg); type: functional; procedure, shortened: as §2
Rattus norvegicus [32] = experiment: Compound was tested for its effect on animals. Value reported as number of rats disrupted in trained rats at a dose of 250 (nmol/kg); type: functional; procedure, shortened: as §2
Rattus norvegicus [33] = experiment: Effective dose in trained rats was determined at a dose of 63 (nmol/kg) Value in parentheses are with 95% confidence intervals; type: functional
Rattus norvegicus [34] = experiment: Compound was tested for its effect on animals. Value reported as number of rats disrupted in trained rats at a dose of 125 (nmol/kg); type: functional; procedure, shortened: as §2
Rattus norvegicus [35] = experiment: Percentage of animals selecting drug lever in trained rats at a dose 250 (nmol/kg); type: functional; procedure, shortened: as §2
Rattus norvegicus [36] = experiment: Percentage of animals selecting drug lever in trained rats at a dose 500 (nmol/kg); type: functional; procedure, shortened: as §3
Rattus norvegicus [37] = experiment: Percentage of animals selecting drug lever in trained rats at a dose 63 (nmol/kg); type: functional; procedure, shortened: as §3
Rattus norvegicus [38] = experiment: Potency in trained rats was determined with relative to reference compound […] at a dose of 63 (nmol/kg); type: functional
Rattus norvegicus [39] = experiment: Percentage of animals selecting drug lever in trained rats at a dose 125 (nmol/kg); type: functional; procedure, shortened: as §2
Rattus norvegicus [40] = experiment: Potency in trained rats was determined with relative to reference compound […] at a dose of 186 (nmol/kg); type: functional
Rattus norvegicus [41] = experiment: Percentage of animals selecting drug lever in trained rats at a dose 186 (nmol/kg); type: functional; procedure, shortened: as §2
Rattus norvegicus [42] = experiment: Effective dose in trained rats was determined at a dose of 186 (nmol/kg); type: functional

Q: What does the source list for CCCC(C)NC(=O)[C@@H]1C=C2c3cccc4[nH]cc(c34)C[C@H]2N(C)C1 (stereo partly drawn)?
A: Ki [1]: 8 nM; Ki [2]: 105 nM; D (Rattus norvegicus [3]): 0%; D (Rattus norvegicus [4]): 11%; D (Rattus norvegicus [5]): 0%; ED50 (Rattus norvegicus [6]): inactive; SDL (Rattus norvegicus [7]): 0%; SDL (Rattus norvegicus [8]): 25%; SDL (Rattus norvegicus [9]): 0%

Q: For CC[C@@H](C)NC(=O)[C@@H]1C=C2c3cccc4[nH]cc(c34)C[C@H]2N(C)C1, which Ki [10] is on record?
A: The Ki was 8.8 nM.

Q: And the D (Rattus norvegicus [11])?
A: The D was 0%.

Q: And the D (Rattus norvegicus [12])?
A: Its D is 0%.

Q: What about the D (Rattus norvegicus [5]) of the same molecule?
A: The D was 0%.

Q: What about the D (Rattus norvegicus [13]) of the same molecule?
A: Its D is 0%.

Q: What about the ED50 (Rattus norvegicus [14]) of the same molecule?
A: The ED50 was 0.033 µmol/kg.

Q: And the D (Rattus norvegicus [15])?
A: Its D is 0%.

Q: What about the SDL (Rattus norvegicus [16]) of the same molecule?
A: Its SDL is 50%.

Q: What about the SDL (Rattus norvegicus [17]) of the same molecule?
A: The SDL was 75%.

Q: What about the SDL (Rattus norvegicus [18]) of the same molecule?
A: Its SDL is 75%.

Q: And the Potency (Rattus norvegicus [19])?
A: The Potency was 1.45.

Q: And the SDL (Rattus norvegicus [20])?
A: The SDL was 88%.

Q: What about the SDL (Rattus norvegicus [21]) of the same molecule?
A: Its SDL is 13%.

Q: With CCC[C@@H](C)NC(=O)[C@@H]1C=C2c3cccc4[nH]cc(c34)C[C@H]2N(C)C1 as the molecule, how does the Ki [1] read?
A: The Ki was 0.6 nM.

Q: What about the Ki [10] of the same molecule?
A: The Ki was 4.5 nM.

Q: What about the D (Rattus norvegicus [22]) of the same molecule?
A: Its D is 0%.

Q: What about the D (Rattus norvegicus [23]) of the same molecule?
A: Its D is 30%.

Q: And the ED50 (Rattus norvegicus [24])?
A: Its ED50 is 0.102 µmol/kg.

Q: What about the D (Rattus norvegicus [25]) of the same molecule?
A: Its D is 0%.

Q: What about the SDL (Rattus norvegicus [26]) of the same molecule?
A: The SDL was 14%.

Q: And the Potency (Rattus norvegicus [27])?
A: The Potency was 0.47.

Q: What about the SDL (Rattus norvegicus [28]) of the same molecule?
A: Its SDL is 44%.

Q: And the SDL (Rattus norvegicus [29])?
A: The SDL was 100%.

Q: With CCC(CC)NC(=O)[C@@H]1C=C2c3cccc4[nH]cc(c34)C[C@H]2N(C)C1 as the molecule, how does the Ki [1] read?
A: Its Ki is 2.1 nM.

Q: What about the Ki [10] of the same molecule?
A: Its Ki is 8 nM.

Q: And the D (Rattus norvegicus [30])?
A: The D was 14%.

Q: And the D (Rattus norvegicus [31])?
A: Its D is 0%.

Q: And the D (Rattus norvegicus [32])?
A: The D was 0%.

Q: What about the ED50 (Rattus norvegicus [33]) of the same molecule?
A: The ED50 was 0.052 µmol/kg.

Q: And the D (Rattus norvegicus [34])?
A: Its D is 0%.

Q: What about the SDL (Rattus norvegicus [35]) of the same molecule?
A: The SDL was 85%.

Q: And the SDL (Rattus norvegicus [36])?
A: Its SDL is 92%.

Q: And the SDL (Rattus norvegicus [37])?
A: Its SDL is 58%.

Q: What about the Potency (Rattus norvegicus [38]) of the same molecule?
A: Its Potency is 0.92.

Q: What about the SDL (Rattus norvegicus [39]) of the same molecule?
A: The SDL was 67%.

Q: Which D (Rattus norvegicus [5]) does the source give for CCN(CC)C(=O)[C@@H]1C=C2c3cccc4[nH]cc(c34)C[C@H]2N(C)C1 [LYSERGIDE] here?
A: Its D is 0%.

Q: And the Potency (Rattus norvegicus [40])?
A: Its Potency is 1.

Q: What about the SDL (Rattus norvegicus [41]) of the same molecule?
A: Its SDL is 100%.

Q: And the ED50 (Rattus norvegicus [42])?
A: The ED50 was 0.048 µmol/kg.
